Source: ChEMBL document CHEMBL3797058, “Sorazolons, Carbazole Alkaloids from Sorangium cellulosum Strain Soce375” (J Nat Prod, 2016)
≈ marks a conversion by molar mass, not a printed value. Calls of active or inactive are those of the source. The calls are words filed in the database; no cut-off is given here.

Legend:
[1] = tested on: Staphylococcus aureus; test: Antimicrobial activity against Staphylococcus aureus Newman by serial dilution method; format: functional
Method in brief: (§1)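 MIC by serial dilution (150 μL) in 96-well tissue-culture plates; 20 μL aliquots of compound at 1 mg/mL tested; methanol as negative control.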

[2] = tested on: Bacillus subtilis; test: Antimicrobial activity against Bacillus subtilis DSM 10 by serial dilution method; format: functional; method in brief: as §1
[3] = tested on: Escherichia coli; test: Antimicrobial activity against Escherichia coli DSM 1116 by serial dilution method; format: functional, organism-based; method in brief: as §1
[4] = tested on: Mucor hiemalis; test: Antimicrobial activity against Mucor hiemalis DSM 2656 by serial dilution method; format: functional; method in brief: as §1
[5] = tested on: Mycolicibacterium smegmatis; test: Antimicrobial activity against Mycobacterium smegmatis ATCC 700084 by serial dilution method; format: functional, organism-based; method in brief: as §1
[6] = tested on: Escherichia coli; test: Antimicrobial activity against Escherichia coli TolC by serial dilution method; format: functional; method in brief: as §1
[7] = tested on: L929; test: Cytotoxicity against mouse L929 cells; format: cell-based
Method in brief: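 Mouse fibroblast L929 cells exposed to 3.0 μL of each compound; MIC determined by serial dilution (60 μL) in 96-well tissue-culture plates.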

[8] = tested on: Micrococcus luteus; test: Antimicrobial activity against Micrococcus luteus DSM 1790 by serial dilution method; format: functional; method in brief: as §1
[9] = tested on: Wickerhamomyces anomalus; test: Antimicrobial activity against Wickerhamomyces anomalus DSM 6766 by serial dilution method; format: functional, organism-based; method in brief: as §1
[10] = tested on: Candida albicans; test: Antimicrobial activity against Candida albicans DSM 1665 by serial dilution method; format: functional, organism-based; method in brief: as §1
[11] = tested on: Pseudomonas aeruginosa; test: Antimicrobial activity against Pseudomonas aeruginosa PA14 by serial dilution method; format: functional; method in brief: as §1
[12] = Mus musculus, L929, read-out: IC50

SMILES | MIC [1] | MIC [2] | MIC [3] | MIC [4] | MIC [5] | MIC [6] | IC50 ([7]; l929) | MIC [8] | MIC [9] | MIC [10] | MIC [11] | IC50 [7, 12]
C[C@@]1(O)C(=O)C(=O)c2c([nH]c3ccccc23)[C@@]1(C)O | inactive | inactive | inactive | inactive | inactive | inactive | Not Active | inactive | inactive | inactive | inactive | –
C[C@@]1(O)C(=O)Cc2c([nH]c3ccccc23)[C@@]1(C)O | inactive | inactive | inactive | inactive | inactive | inactive | Not Active | inactive | inactive | inactive | inactive | –
Cc1c(O)cc2c([nH]c3ccccc32)c1C | 33.3 µg/mL (≈ 158 µM) | 16.6 µg/mL (≈ 78.6 µM) | inactive | inactive | inactive | 67 µg/mL (≈ 317 µM) | – | 33.3 µg/mL (≈ 158 µM) | inactive | inactive | inactive | 85.2 µM
Cc1ccc2c([nH]c3ccccc32)c1C=O | inactive | inactive | inactive | inactive | inactive | inactive | Not Active | inactive | inactive | inactive | inactive | –
CO[C@]1(C)c2[nH]c3ccccc3c2CC(=O)[C@@]1(C)O | inactive | inactive | inactive | inactive | inactive | inactive | Not Active | inactive | inactive | inactive | inactive | –
C=C1c2[nH]c3ccccc3c2C[C@@H](O)[C@@]1(C)O | inactive | inactive | inactive | inactive | inactive | inactive | Not Active | inactive | inactive | inactive | inactive | –
Cc1c(O)c(-c2c(O)c(C)c(C)c3[nH]c4ccccc4c23)c2c([nH]c3ccccc32)c1C | 16.6 µg/mL (≈ 39.5 µM) | 16.6 µg/mL (≈ 39.5 µM) | inactive | 67 µg/mL (≈ 159 µM) | inactive | 33.3 µg/mL (≈ 79.2 µM) | – | 16.6 µg/mL (≈ 39.5 µM) | inactive | inactive | inactive | 4.99 µM
CO[C@]1(C)c2[nH]c3ccccc3c2C(=O)C(=O)[C@@]1(C)O | 16.6 µg/mL (≈ 60.7 µM) | 8.3 µg/mL (≈ 30.4 µM) | inactive | inactive | inactive | inactive | – | 16.6 µg/mL (≈ 60.7 µM) | inactive | inactive | inactive | 76.8 µM
C[C@@]1(O)C(=O)[C@H]([C@H]2C(=O)[C@@](C)(O)[C@](C)(O)c3[nH]c4ccccc4c32)c2c([nH]c3ccccc23)[C@@]1(C)O | inactive | inactive | inactive | inactive | inactive | inactive | Not Active | inactive | inactive | inactive | inactive | –
